ChEMBL document CHEMBL2062460, “Disubstituted thiourea derivatives and their activity on CNS: synthesis and biological evaluation” (Eur J Med Chem, 2012)
Activity calls are given as the source filed them. The rule behind the calls is not given here.

Tests used:
[1] = Cytotoxicity against human MT4 cells after 96 hrs by MTT assay; format: cell-based
[2] = tested on: Human immunodeficiency virus 1; experiment: Antiviral activity against HIV1 infected in human MT4 cells assessed as virus-induced cytopathogenicity after 4 days by MTT assay; format: functional, organism-based; conditions: Human immunodeficiency virus 1, MT4, 96 h
Candida albicans [3] = experiment: Antifungal activity against Candida albicans ATCC 10231 at 400 ug/disc after 18 hrs by disc diffusion method; format: functional, organism-based
Method in brief: (§1)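 Yeasts tested by disc diffusion (CLSI) on RPMI agar with 2% glucose; 9 mm paper discs bearing 400 µg compound from methanol or DMSO solution; inhibition zone diameter read after 18 h at 35 °C.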

Pseudomonas aeruginosa [4] = experiment: Antibacterial activity against Pseudomonas aeruginosa NCTC 6749 at 400 ug/disc after 18 hrs by disc diffusion method; format: functional, organism-based
Method in brief: (§2)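 Disc diffusion per CLSI on Mueller–Hinton II agar; 9 mm paper discs loaded from methanol or DMSO solutions to 400 µg per disc, dried; growth inhibition zone diameter read after 18 h at 35 °C.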

Staphylococcus aureus [5] = experiment: Antibacterial activity against Staphylococcus aureus ATCC 25923 at 400 ug/disc after 18 hrs by disc diffusion method; format: functional; method in brief: as §2
Mus musculus [6] = experiment: Anticonvulsant activity in Albino Swiss mouse assessed as protection against pentylenetetrazole-induced mortality administered at doses equivalent to 0.1 ED50, ip; format: functional, organism-based
Mus musculus [7] = experiment: Toxicity in Albino Swiss mouse assessed as motor coordination administered at doses equivalent to 0.1 ED50, ip by rota rod test; format: organism-based; conditions: in vivo
Candida parapsilosis = experiment: Antifungal activity against Candida parapsilosis ATCC 22019 at 400 ug/disc after 18 hrs by disc diffusion method; format: functional, organism-based; method in brief: as §1
Escherichia coli [8] = experiment: Antibacterial activity against Escherichia coli ATCC 10538 at 400 ug/disc after 18 hrs by disc diffusion method; format: functional, organism-based; method in brief: as §2
Mus musculus [9] = experiment: Toxicity in Albino Swiss mouse assessed as locomotor activity administered at doses equivalent to 0.1 ED50, ip measured after 1 hr for 30 mins; format: organism-based; conditions: in vivo
Method in brief: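 Spontaneous locomotor activity of single male Albino Swiss mice in photoresistor actometers (two light beams), beam crossings recorded for 30 min, starting 60 min after i.p. compound in 0.5% methylcellulose.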

Mus musculus [10] = experiment: Reduction of body temperature in normothermic Albino Swiss mouse administered at doses equivalent to 0.1 ED50, ip measured in rectum by thermistor thermometer analysis; format: ADME, organism-based; conditions: in vivo
Staphylococcus aureus [11] = experiment: Antibacterial activity against Staphylococcus aureus ATCC 6538 at 400 ug/disc after 18 hrs by disc diffusion method; format: functional; method in brief: as §2
Mus musculus [12] = experiment: Antinociceptive activity in Albino Swiss mouse administered at doses equivalent to 0.025 to 0.1 ED50, ip; format: functional, organism-based
Mus musculus [13] = experiment: Reduction of 5-hydroxytryptophan-induced head twitch in Albino Swiss mouse administered at doses equivalent to 0.1 ED50, ip; format: functional, organism-based
Mus musculus [14] = experiment: Toxicity in Albino Swiss mouse assessed as motor coordination administered at doses equivalent to 0.1 ED50, ip by chimney test; format: organism-based; conditions: in vivo
[15] = tested on: Staphylococcus epidermidis; experiment: Antibacterial activity against Staphylococcus epidermidis ATCC 12228 at 400 ug/disc after 18 hrs by disc diffusion method; format: functional; method in brief: as §2
Pseudomonas aeruginosa [16] = experiment: Antibacterial activity against Pseudomonas aeruginosa ATCC 15442 at 400 ug/disc after 18 hrs by disc diffusion method; format: functional, organism-based; method in brief: as §2
Micrococcus luteus [17] = experiment: Antibacterial activity against Micrococcus luteus ATCC 10240 at 400 ug/disc after 18 hrs by disc diffusion method; format: functional; conditions: ATCC 10240, 18 h, read-out: DIZ; method in brief: as §2
Bacillus cereus = experiment: Antibacterial activity against Bacillus cereus ATCC 11778 at 400 ug/disc after 18 hrs by disc diffusion method; format: functional; method in brief: as §2
Proteus vulgaris = experiment: Antibacterial activity against Proteus vulgaris NCTC 4635 at 400 ug/disc after 18 hrs by disc diffusion method; format: functional, organism-based; method in brief: as §2
Escherichia coli [18] = experiment: Antibacterial activity against Escherichia coli NCTC 8196 at 400 ug/disc after 18 hrs by disc diffusion method; format: functional, organism-based; method in brief: as §2
[19] = tested on: Bordetella bronchiseptica; experiment: Antibacterial activity against Bordetella bronchiseptica ATCC 4617 at 400 ug/disc after 18 hrs by disc diffusion method; format: functional, organism-based; method in brief: as §2
Staphylococcus aureus [20] = experiment: Antibacterial activity against Staphylococcus aureus ATCC 29213 at 400 ug/disc after 18 hrs by disc diffusion method; format: functional; method in brief: as §2
Staphylococcus aureus [21] = experiment: Antibacterial activity against Staphylococcus aureus NCTC 4163 at 400 ug/disc after 18 hrs by disc diffusion method; format: functional; method in brief: as §2
Escherichia coli [22] = experiment: Antibacterial activity against Escherichia coli ATCC 25922 at 400 ug/disc after 18 hrs by disc diffusion method; format: functional, organism-based; method in brief: as §2
Candida albicans [23] = experiment: Antifungal activity against Candida albicans ATCC 90028 at 400 ug/disc after 18 hrs by disc diffusion method; format: functional, organism-based; method in brief: as §1
Mus musculus [24] = experiment: Toxicity in Albino Swiss mouse assessed as effect on amphetamine-induced hyperactivity administered at doses equivalent to 0.1 ED50, ip; format: organism-based; conditions: in vivo
Method in brief: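 Compound i.p. in 0.5% methylcellulose 60 min before test; amphetamine 5 mg/kg s.c. 30 min before test; single mice in photoresistor actometers, light-beam crossings counted for 30 min.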

Pseudomonas aeruginosa [25] = experiment: Antibacterial activity against Pseudomonas aeruginosa ATCC 27853 at 400 ug/disc after 18 hrs by disc diffusion method; format: functional, organism-based; method in brief: as §2
Micrococcus luteus [26] = experiment: Antibacterial activity against Micrococcus luteus ATCC 9341 at 400 ug/disc after 18 hrs by disc diffusion method; format: functional; conditions: ATCC 9341, 18 h, read-out: DIZ; method in brief: as §2
Bacillus subtilis = experiment: Antibacterial activity against Bacillus subtilis ATCC 6633 at 400 ug/disc after 18 hrs by disc diffusion method; format: functional; conditions: ATCC 6633, 18 h, read-out: DIZ; method in brief: as §2
Mus musculus [27] = experiment: Anticonvulsant activity in Albino Swiss mouse assessed as protection against pentylenetetrazole-induced severity of clonic or tonic seizures administered at doses equivalent to 0.1 ED50, ip; format: functional, organism-based
Enterococcus hirae = experiment: Antibacterial activity against Enterococcus hirae ATCC 10541 at 400 ug/disc after 18 hrs by disc diffusion method; format: functional; method in brief: as §2
HepG2 = experiment: Cytotoxicity against human HepG2 cells after 96 hrs by MTT assay; format: functional; conditions: HepG2, 96 h
Method in brief: (§3)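 Solid tumour lines were seeded at 1 × 10^5 cells/ml in line-specific media with 10% FCS and antibiotics. Serial dilutions from a 100 mM DMSO stock were added. After 96 h at 37 °C in 5% CO2, viability was read by MTT. The 50% growth-inhibiting concentration (µM) was obtained by linear regression versus untreated controls. Values are means of three independent determinations.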

CCRF-CEM = experiment: Cytotoxicity against human CCRF-CEM cells after 96 hrs by MTT assay; format: functional
Method in brief: (§4)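 Haematological tumour lines were seeded at 1 × 10^5 cells/ml in RPMI-1640 with 10% FCS plus penicillin/streptomycin. Serial dilutions from a 100 mM DMSO stock were added. After 96 h at 37 °C in 5% CO2, viability was read by MTT. The 50% proliferation-inhibiting concentration (µM) was obtained by linear regression against untreated controls, which completed at least three rounds of multiplication. Values are means of three determinations.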

CCRF-SB = experiment: Cytotoxicity against human CCRF-SB cells after 96 hrs by MTT assay; format: functional; method in brief: as §4
SK-MEL-28 = experiment: Cytotoxicity against human SK-MEL-28 cells after 96 hrs by MTT assay; format: functional; conditions: SK-MEL-28, 96 h; method in brief: as §3
DU-145 = experiment: Cytotoxicity against human DU145 cells after 96 hrs by MTT assay; format: functional; conditions: DU-145, 96 h; method in brief: as §3
SK-MES-1 = experiment: Cytotoxicity against human SKMES1 cells after 96 hrs by MTT assay; format: functional; conditions: SK-MES-1, 96 h; method in brief: as §3
WIL2-NS = experiment: Cytotoxicity against human WIL2-NS cells after 96 hrs by MTT assay; format: functional; method in brief: as §4
MCF7 = experiment: Cytotoxicity against human MCF7 cells after 96 hrs by MTT assay; format: functional; conditions: MCF7, 96 h; method in brief: as §3

Work on `COc1ccc(NC(=S)Nc2nc[nH]n2)cc1` yielded a CC50 at 96 h [1] greater than 100000 nM and an EC50 [2] greater than 100000 nM.

In the case of `S=C(Nc1cccc(Br)c1)Nc1nc[nH]n1`, the “diameter of the inhibition zone (DIZ)” value (Candida albicans [3]) is reported as “inactive”, the “diameter of the inhibition zone (DIZ)” value (Pseudomonas aeruginosa [4]) is reported as “inactive” and the “diameter of the inhibition zone (DIZ)” value (Staphylococcus aureus [5]) is reported as “inactive”. The Activity (Mus musculus [6]) was “inactive”, the Activity (Mus musculus [7]) was “Non-toxic” and the “diameter of the inhibition zone (DIZ)” value (Candida parapsilosis) was “inactive”. The “diameter of the inhibition zone (DIZ)” value (Escherichia coli [8]) was “inactive”, the Activity (Mus musculus [9]) was “Non-toxic” and the Activity (Mus musculus [10]) was “Toxic”. The “diameter of the inhibition zone (DIZ)” value (Staphylococcus aureus [11]) was “inactive”, the Activity (Mus musculus [12]) was “Active” and the Activity (Mus musculus [13]) was “Active”. The Activity (Mus musculus [14]) was “Non-toxic”, the “diameter of the inhibition zone (DIZ)” value [15] was “inactive” and the CC50 at 96 h [1] was 50000 nM. The “diameter of the inhibition zone (DIZ)” value (Pseudomonas aeruginosa [16]) was “inactive”, the zone of inhibition at 400 µg/disc (Micrococcus luteus [17]) was 14 mm and the “diameter of the inhibition zone (DIZ)” value (Bacillus cereus) was “inactive”. The “diameter of the inhibition zone (DIZ)” value (Proteus vulgaris) was “inactive”, the “diameter of the inhibition zone (DIZ)” value (Escherichia coli [18]) was “inactive” and the “diameter of the inhibition zone (DIZ)” value [19] was “inactive”. For the same compound, the “diameter of the inhibition zone (DIZ)” value (Staphylococcus aureus [20]) was “inactive”, the “diameter of the inhibition zone (DIZ)” value (Staphylococcus aureus [21]) was “inactive” and the “diameter of the inhibition zone (DIZ)” value (Escherichia coli [22]) was “inactive”. For the same compound, the “diameter of the inhibition zone (DIZ)” value (Candida albicans [23]) was “inactive”, the Activity (Mus musculus [24]) was “Non-toxic” and the “diameter of the inhibition zone (DIZ)” value (Pseudomonas aeruginosa [25]) was “inactive”. It also gave an EC50 [2] greater than 50000 nM, a zone of inhibition at 400 µg/disc (Micrococcus luteus [26]) of 15 mm and a zone of inhibition at 400 µg/disc (Bacillus subtilis) of 16 mm. For the same compound, the Activity (Mus musculus [27]) was “inactive” and the “diameter of the inhibition zone (DIZ)” value (Enterococcus hirae) was “inactive”.

Work on `CC[C@@]1(O)C(=O)OCc2c1cc1n(c2=O)Cc2cc3ccccc3nc2-1` [CAMPTOTHECIN] yielded a CC50 (HepG2) of 40 nM, a CC50 (CCRF-CEM) of 3 nM and a CC50 (CCRF-SB) of 4 nM. The CC50 (SK-MEL-28) was 70 nM, the CC50 (DU-145) was 80 nM and the CC50 (SK-MES-1) was 50 nM. For the same compound, the CC50 at 96 h [1] was 4 nM, the CC50 (WIL2-NS) was 5 nM and the CC50 (MCF7) was 80 nM.

`O=C(NC(=S)Nc1nc[nH]n1)c1ccccc1` showed a CC50 at 96 h [1] greater than 100000 nM and an EC50 [2] greater than 100000 nM.

Work on `O=C1Nc2ccc(Cl)cc2[C@@](C#CC2CC2)(C(F)(F)F)O1` [EFAVIRENZ] yielded a CC50 at 96 h [1] of 37000 nM.
